Test results reported in ChEMBL document CHEMBL1156992, “Identification and hit-to-lead exploration of a novel series of histamine H4 receptor inverse agonists” (Bioorg Med Chem Lett, 2010).

Assays:
Histamine H4 receptor [1] = molecular target: T1, Histamine H4 receptor (Homo sapiens, UniProt Q9H3N8); assay: Displacement of [3H]histamine dihydrochloride from human histamine H4 receptor after 2.5 hrs by scintillation proximity assay
Procedure, shortened: (§1)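 Human H4 receptor-expressing membranes (25 µg) incubated with 20 nM [³H]-histamine dihydrochloride and SPA beads. Buffer: 50 mM Tris pH 7.5, 5 mM EDTA, 0.5% BSA, 1% DMSO. Incubation 2.5 h at room temperature. Non-specific binding taken with excess histamine. Scintillation counting. IC50 from a 6-point semi-log dose-response, duplicate wells.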

Histamine H4 receptor [2] = molecular target: T1, Histamine H4 receptor; assay: Displacement of [3H]histamine human recombinant histamine H4 receptor; procedure, shortened: as §1
[3] = Metabolic stability in rat microsomes assessed as drug remaining after 10 mins; format: ADME, Microsome; conditions: for remaining at 10 min: read-out: Stability
Procedure, shortened: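 Compound incubated with rat liver microsomes. Parent remaining measured after 10 min, expressed as percent.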

Histamine H4 receptor [4] = molecular target: T1, Histamine H4 receptor; assay: Inverse agonist activity at human histamine H4 receptor assessed as inhibition of [35S]GTPgammaS binding after 15 mins by scintillation proximity assay; format: functional
Histamine H4 receptor [5] = molecular target: T1, Histamine H4 receptor; assay: Inverse agonist activity at human histamine H4 receptor assessed as inhibition of [35S]GTPgammaS binding after 15 mins by scintillation proximity assay relative to control; format: functional; parameters: concentration or dose not given beside the values
[6] = Half life in rat microsomes; format: ADME, Microsome
Histamine H1 receptor = Histamine H1 receptor (Homo sapiens, UniProt P35367); assay: Binding affinity to histamine H1 receptor
Chain of Histamine H1 receptor (P35367 whole entry): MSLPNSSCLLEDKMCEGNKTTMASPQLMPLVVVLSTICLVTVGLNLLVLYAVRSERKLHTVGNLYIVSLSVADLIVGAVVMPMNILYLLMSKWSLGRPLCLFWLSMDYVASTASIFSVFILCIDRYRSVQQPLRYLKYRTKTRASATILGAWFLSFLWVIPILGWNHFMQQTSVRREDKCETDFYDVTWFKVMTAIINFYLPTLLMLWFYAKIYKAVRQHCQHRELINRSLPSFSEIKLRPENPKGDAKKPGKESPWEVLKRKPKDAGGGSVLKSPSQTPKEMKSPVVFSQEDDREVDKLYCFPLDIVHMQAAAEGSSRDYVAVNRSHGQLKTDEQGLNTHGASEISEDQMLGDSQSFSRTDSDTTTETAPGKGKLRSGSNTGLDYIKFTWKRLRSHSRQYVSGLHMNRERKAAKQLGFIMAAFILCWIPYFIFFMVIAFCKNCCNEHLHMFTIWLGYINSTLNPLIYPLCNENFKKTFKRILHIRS

Histamine H2 receptor = Histamine H2 receptor (Homo sapiens, UniProt P25021); assay: Binding affinity to histamine H2 receptor
Chain of Histamine H2 receptor (P25021 whole entry): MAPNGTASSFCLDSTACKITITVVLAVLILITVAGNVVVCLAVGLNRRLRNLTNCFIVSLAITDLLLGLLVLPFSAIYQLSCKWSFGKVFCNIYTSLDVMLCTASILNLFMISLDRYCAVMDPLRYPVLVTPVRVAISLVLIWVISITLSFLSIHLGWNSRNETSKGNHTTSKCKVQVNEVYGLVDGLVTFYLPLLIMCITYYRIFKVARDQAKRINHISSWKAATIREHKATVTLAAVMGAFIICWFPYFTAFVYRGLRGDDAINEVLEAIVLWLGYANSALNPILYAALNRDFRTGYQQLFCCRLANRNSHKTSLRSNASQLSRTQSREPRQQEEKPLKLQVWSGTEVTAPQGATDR

Histamine H3 receptor = Histamine H3 receptor (Homo sapiens, UniProt Q9Y5N1); assay: Binding affinity to histamine H3 receptor
Chain of Histamine H3 receptor (Q9Y5N1 whole entry): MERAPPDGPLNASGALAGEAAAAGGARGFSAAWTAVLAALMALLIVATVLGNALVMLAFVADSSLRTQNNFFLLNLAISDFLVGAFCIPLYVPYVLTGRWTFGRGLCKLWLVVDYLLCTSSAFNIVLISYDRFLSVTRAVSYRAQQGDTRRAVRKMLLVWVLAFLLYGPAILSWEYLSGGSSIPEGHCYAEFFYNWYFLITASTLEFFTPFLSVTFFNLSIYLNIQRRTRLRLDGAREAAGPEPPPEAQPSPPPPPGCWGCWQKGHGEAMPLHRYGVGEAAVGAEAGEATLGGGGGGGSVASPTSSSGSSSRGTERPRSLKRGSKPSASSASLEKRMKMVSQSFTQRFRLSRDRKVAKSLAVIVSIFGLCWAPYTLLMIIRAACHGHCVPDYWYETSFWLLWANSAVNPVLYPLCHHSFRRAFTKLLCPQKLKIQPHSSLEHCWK

CYP1A2 = molecular target: T2, CYP1A2 (Homo sapiens, UniProt P05177); assay: Inhibition of CYP1A2 at 1 uM; format: ADME
T2 sequence (P05177 whole entry): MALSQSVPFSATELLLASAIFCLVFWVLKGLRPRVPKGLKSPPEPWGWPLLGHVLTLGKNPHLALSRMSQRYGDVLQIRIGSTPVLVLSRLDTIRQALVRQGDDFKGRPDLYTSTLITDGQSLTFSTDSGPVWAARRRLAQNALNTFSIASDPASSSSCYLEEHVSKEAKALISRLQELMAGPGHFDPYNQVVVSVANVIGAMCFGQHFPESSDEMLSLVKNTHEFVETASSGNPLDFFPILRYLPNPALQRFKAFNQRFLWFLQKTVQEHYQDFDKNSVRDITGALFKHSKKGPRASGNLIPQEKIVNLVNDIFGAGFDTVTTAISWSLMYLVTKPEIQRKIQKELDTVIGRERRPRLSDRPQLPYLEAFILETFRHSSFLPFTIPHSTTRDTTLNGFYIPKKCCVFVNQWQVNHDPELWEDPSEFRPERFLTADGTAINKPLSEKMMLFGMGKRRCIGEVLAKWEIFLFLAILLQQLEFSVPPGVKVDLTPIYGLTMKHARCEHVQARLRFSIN
Procedure, shortened: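 CYP1A2 inhibition tested at 1 µM. Percent inhibition reported.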

[7] = Clearance in rat at 5 mg/kg, po; format: ADME, organism-based; parameters: dose 5 mg/kg, route oral; conditions: in vivo
Procedure, shortened: (§2)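 Rat pharmacokinetic study with oral dosing at 5 mg/kg.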

Rattus norvegicus = assay: Volume of distribution in rat at 5 mg/kg, po; format: ADME, organism-based; parameters: dose 5 mg/kg, route oral; conditions: in vivo; procedure, shortened: as §2
[8] = Oral bioavailability in rat at 5 mg/kg; format: ADME, organism-based; conditions: in vivo; procedure, shortened: as §2
[9] = Oral bioavailability in dog; format: ADME, organism-based, Canis lupus familiaris; conditions: in vivo
[10] = Clearance in dog; format: ADME, organism-based, Canis lupus familiaris; conditions: in vivo
[11] = Volume of distribution in dog; format: ADME, organism-based, Canis lupus familiaris; conditions: in vivo
[12] = Oral bioavailability in Cynomolgus monkey; format: ADME, organism-based, Macaca fascicularis; conditions: in vivo
[13] = Clearance in Cynomolgus monkey; format: ADME, organism-based, Macaca fascicularis; conditions: in vivo
[14] = Volume of distribution in Cynomolgus monkey; format: ADME, organism-based, Macaca fascicularis; conditions: in vivo

Compound | IC50 (Histamine H4 receptor [1]) [nM] | remaining at 10 min [3] [%] | also measured
CC1CN(c2ncnc3c2oc2ccc(Cl)cc23)CC(C)N1C (stereo not drawn) | 10000 | – | –
CN1C[C@@H]2C[C@H]1CN2c1ncnc2c1oc1ccc(Cl)cc12 | 111 | 75 | IC50 (Histamine H4 receptor [4]): 70 nM; inhibition (Histamine H4 receptor [5]): 105%
CN[C@@H]1CCN(c2ncnc3c2oc2ccc(C)cc23)C1 | 86 | 74 | –
CN(C)C1CCN(c2ncnc3c2oc2ccc(Cl)cc23)C1 (stereo not drawn) | 21000 | 18 | –
CNC1CN(c2ncnc3c2oc2ccc(Cl)cc23)C1 | 87 | 89 | IC50 (Histamine H4 receptor [4]): 76 nM; inhibition (Histamine H4 receptor [5]): 149%
CNC1(C)CCN(c2ncnc3c2oc2ccc(Cl)cc23)C1 (stereo not drawn) | 1400 | – | –
Clc1ccc2oc3c(N4CCN5CCCC5C4)ncnc3c2c1 (stereo not drawn) | 236 | 0 | –
CNC1CCCN(c2ncnc3c2oc2ccc(Cl)cc23)C1 (stereo not drawn) | > 10000 | – | –
CCNC1CCN(c2ncnc3c2oc2ccc(Cl)cc23)C1 (stereo not drawn) | > 10000 | – | –
CN1C2CCC1CN(c1ncnc3c1oc1ccc(Cl)cc13)C2 | 440 | 62 | –
CNC1CCN(c2ncnc3c2oc2ccc(Cl)cc23)C1 (stereo not drawn) | 95 | 80 | –
CNC1CCN(c2ncnc3c2oc2ccc(C(=O)O)cc23)C1 (stereo not drawn) | > 30000 | 80 | –
CN[C@@H]1CCN(c2ncnc3c2oc2ccc(Cl)cc23)C1 | 33 | – | t1/2 [6]: 19 min; IC50 (Histamine H4 receptor [4]): 41 nM; Stability ([3]; 10 min): 92%
CN[C@H]1CCN(c2ncnc3c2oc2ccc(Cl)cc23)C1 | 285 | 103 | half-life [6]: 73 min; IC50 (Histamine H4 receptor [4]): 292 nM; inhibition (Histamine H4 receptor [5]): 122%
NC1CCN(c2ncnc3c2oc2ccc(Cl)cc23)C1 (stereo not drawn) | 126 | 107 | –
CNC(=O)c1ccc2oc3c(N4CCC(NC)C4)ncnc3c2c1 (stereo not drawn) | > 30000 | – | –
CN[C@@H]1CCN(c2ncnc3c2oc2cc(Cl)ccc23)C1 | 171 | – | –
Clc1ccc2oc3c(N4CC5CCCNC5C4)ncnc3c2c1 (stereo not drawn) | 1400 | – | –
CN1CC2CCC1CN2c1ncnc2c1oc1ccc(Cl)cc12 (stereo not drawn) | 169 | 66 | –
CNC1CCN(c2ncnc3c2oc2ccc(C#N)cc23)C1 (stereo not drawn) | 6200 | 95 | –
CN[C@@H]1CCN(c2ncnc3c2oc2ccc(C(F)(F)F)cc23)C1 | 30 | 59 | –
CNC1CCN(c2ncnc3c2oc2ccc(-c4ccccc4)cc23)C1 (stereo not drawn) | > 10000 | 97 | –

The next lines start with results.

IC50 (Histamine H4 receptor [1]) [nM] | remaining at 10 min [3] [%] | Compound | also measured
19 | 1 | CN1CCN(c2ncnc3c2oc2ccc(Cl)cc23)CC1 | IC50 (Histamine H4 receptor [2]): 19 nM
14200 | – | CN[C@@H]1CCN(c2nc(C(F)(F)F)nc3c2oc2ccc(Cl)cc23)C1 | –
310 | 8 | CN1CCN(c2nc(C3CC3)nc3c2oc2ccc(Cl)cc23)CC1 | –
1000 | 83 | CN1CCN(c2nc(O)nc3c2oc2ccc(Cl)cc23)CC1 | –
90 | 13 | COc1nc(N2CCN(C)CC2)c2oc3ccc(Cl)cc3c2n1 | –
> 10000 | – | CNC1CCN(c2ncnc3c2oc2ccc(Cl)cc23)CC1 | –
> 30000 | 40 | CN1CCN(c2nc(-c3ccccc3)nc3c2oc2ccc(Cl)cc23)CC1 | –
1 | 62 | CN[C@@H]1CCN(c2nc(N)nc3c2oc2ccc(Cl)cc23)C1 | half-life [6]: 13 min; IC50 (Histamine H4 receptor [4]): 3 nM; inhibition (Histamine H4 receptor [5]): 138%; IC50 (Histamine H1 receptor): > 30000 nM; IC50 (Histamine H2 receptor): > 30000 nM; IC50 (Histamine H3 receptor): 5800 nM; inhibition at 1 µM (CYP1A2): 45%; CL/F [7]: 117 mL/min/kg; Vd (Rattus norvegicus): 71 L/kg; bioavailability [8]: 5%; bioavailability [9]: 36%; clearance [10]: 52 mL/min/kg; Vd [11]: 26 L/kg; bioavailability [12]: 99%; clearance [13]: 62 mL/min/kg; Vd [14]: 25 L/kg
37 | 0 | Cc1nc(N2CCN(C)CC2)c2oc3ccc(Cl)cc3c2n1 | –
13 | 68 | CN[C@H]1CCN(c2nc(N)nc3c2oc2ccc(Cl)cc23)C1 | half-life [6]: 21 min; IC50 (Histamine H4 receptor [4]): 4 nM
1900 | 1 | CC1CN(c2ncnc3c2oc2ccc(Cl)cc23)CCN1C (stereo not drawn) | –
> 10000 | 106 | CN1CCN(c2nc(C(=O)O)nc3c2oc2ccc(Cl)cc23)CC1 | –
1600 | 95 | CNC1CCN(c2nc(C)nc3c2oc2ccc(Cl)cc23)C1 (stereo not drawn) | –
83 | 7 | CN1CCN(c2nc(C(F)(F)F)nc3c2oc2ccc(Cl)cc23)CC1 | IC50 (Histamine H4 receptor [4]): 39 nM; inhibition (Histamine H4 receptor [5]): 100%
